Source: ChEMBL document CHEMBL2321821, “Inhibition of the β-carbonic anhydrases from Mycobacterium tuberculosis with C-cinnamoyl glycosides: identification of the first inhibitor with anti-mycobacterial activity” (Bioorg Med Chem Lett, 2013)
Converted amounts (≈) assume the structure as drawn. The source made the active and inactive calls. The rule behind the calls is not given here.

Assays:
[1] = Inhibition of Mycobacterium tuberculosis Rv3588c beta-carbonic anhydrase by stopped flow assay
Procedure, shortened: (§1)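 Recombinant mtCA enzyme. CO2 hydration was followed by stopped-flow with phenol red indicator (0.02 mM) read at 557 nm, in 20 mM Hepes pH 7.5 with 20 mM Na2SO4, over 10–100 s. CO2 was 1.7–17 mM. Inhibitor was diluted in water and preincubated with enzyme 15 min at room temperature. Uncatalyzed rate subtracted; three determinations.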

[2] = Inhibition of Mycobacterium tuberculosis Rv1284 beta-carbonic anhydrase by stopped flow assay; procedure, shortened: as §1
[3] = test system: Mycobacterium tuberculosis; experiment: Antimicrobial activity against Mycobacterium tuberculosis H37Rv assessed as growth inhibition at 50 ug/ml after 7 days by serial twofold dilution method; format: functional, organism-based
Procedure, shortened: (§2)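 Broth microdilution against H37Rv in Middlebrook 7H9-ADS-G, with 0.05% Tween 80. Compounds from DMSO stock (10 mg/ml), twofold serial dilution on plate. Inoculum is a 1/25 dilution of a mid-log suspension (McFarland 1.0), ~10⁶ CFU per well. Rifampicin control; growth and sterility controls. Incubated 37 °C for 7 days. Growth read visually by turbidity; run in duplicate.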

[4] = Inhibition of Mycobacterium tuberculosis Rv3273 beta-carbonic anhydrase by stopped flow assay; procedure, shortened: as §1
[5] = test system: Mycobacterium tuberculosis; experiment: Antimicrobial activity against Mycobacterium tuberculosis H37Rv assessed as growth inhibition at 100 ug/ml after 7 days by serial twofold dilution method; format: functional, organism-based; procedure, shortened: as §2
[6] = test system: Mycobacterium tuberculosis; experiment: Antimicrobial activity against Mycobacterium tuberculosis H37Rv assessed as growth inhibition at < /= 25 ug/ml after 7 days by serial twofold dilution method; format: functional, organism-based; procedure, shortened: as §2
[7] = test system: Mycobacterium tuberculosis; experiment: Antimicrobial activity against Mycobacterium tuberculosis H37Rv after 30 days; format: functional
Procedure, shortened: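 M. tuberculosis H37Rv, fresh culture, ~1 × 10³ CFU plated onto solid Middlebrook 7H11 with ADS (1/10 v/v) and glycerol (1% v/v). Compound added to molten medium in wells at chosen concentrations. Incubated 37 °C for 30 days, then inspected visually. MIC99.9% taken as the concentration giving 99.9% reduction in cell counts.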

| Structure (SMILES) | Ki [1] [µM] | Ki [2] [µM] | growth inhibition (GI) [3] | Ki [4] [µM] | growth inhibition (GI) [5] | growth inhibition (GI) [6] | MIC [7] [µg/mL] |
| --- | --- | --- | --- | --- | --- | --- | --- |
| CC(=O)OC[C@H]1O[C@@H](CC(=O)/C=C/c2ccc(O)cc2)[C@H](OC(C)=O)[C@@H](OC(C)=O)[C@H]1OC(C)=O | 1.15 | 4.5 | inactive | 12 | inactive | inactive | – |
| CC(=O)OC[C@H]1O[C@@H](CC(=O)/C=C/c2ccc(O)cc2)[C@H](OC(C)=O)[C@@H](OC(C)=O)[C@@H]1OC(C)=O | 0.35 | 2.9 | Active | 13.1 | Active | inactive | > 100 |
| O=C(/C=C/c1ccc(O)cc1)C[C@@H]1O[C@H](CO)[C@@H](O)[C@H](O)[C@H]1O | 0.13 | 0.93 | Active | 4.13 | Active | inactive | – |
| CC(=O)OC[C@H]1O[C@@H](CC(=O)/C=C/c2cccc(O)c2)[C@H](OC(C)=O)[C@@H](OC(C)=O)[C@H]1OC(C)=O | 0.87 | 3.8 | inactive | 15.6 | inactive | inactive | – |
| Oc1ccccc1 [PHENOL] | – | 64 | – | 79 | – | – | – |
| O=C(/C=C/c1cccc(O)c1)C[C@@H]1O[C@H](CO)[C@H](O)[C@H](O)[C@H]1O | 0.51 | 1.16 | Active | 3.25 | Active | inactive | 100 (≈ 308 µM) |
| O=C(/C=C/c1cccc(O)c1)C[C@@H]1O[C@H](CO)[C@@H](O)[C@H](O)[C@H]1O | 0.24 | 0.14 | inactive | 6.21 | inactive | inactive | – |
| O=C(/C=C/c1ccc(O)cc1)C[C@@H]1O[C@H](CO)[C@H](O)[C@H](O)[C@H]1O | 0.94 | 4.5 | inactive | 4.13 | inactive | inactive | – |
| CC(=O)OC[C@H]1O[C@@H](CC(=O)/C=C/c2cccc(O)c2)[C@H](OC(C)=O)[C@@H](OC(C)=O)[C@@H]1OC(C)=O | 0.64 | 2.1 | Active | 19 | Active | inactive | 3.12 (≈ 6.35 µM) |
